Test results reported in ChEMBL document CHEMBL1125102, “Synthesis and biological evaluation of 2-styrylquinazolin-4(3H)-ones, a new class of antimitotic anticancer agents which inhibit tubulin polymerization” (J Med Chem, 1990).
Converted amounts (≈) assume the structure as drawn. “And” between values parts separate entries of the source, which are not always exact repeats. Identical values can stand only once.

Assays:
[1] = tested on: L1210; test: In vivo inhibition of L1210 murine leukemia cells in mice (ip) at a dose of 200 mg/kg; assay type: functional, Mus musculus
In short: (§1)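 L1210 murine leukemia in mice: tumor cells inoculated ip, drug injected ip one day later; efficacy expressed as % T/C at the stated dose.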

[2] = tested on: L1210; test: In vitro inhibition of L1210 murine leukemia cells by using MTT assay in cell culture; assay type: functional, cell-based; conditions: Mus musculus
In short: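 L1210 murine leukemia cells in culture; cytotoxicity measured by MTT assay, reported as IC50 in μg/mL.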

[3] = biological target: Tubulin; test: Inhibition of tubulin polymerization; assay type: functional
In short: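 Glutamate-driven assembly: purified tubulin 1.0 mg/mL (10 μM) in 1.0 M monosodium glutamate pH 6.6, 1.0 mM MgCl2, 4% (v/v) DMSO, preincubated with drug 15 min at 37 °C, chilled, GTP added, then warmed 0→37 °C in cuvettes with turbidity read-out. IC50 = drug level halving extent of polymerization, obtained graphically in triplicate experiments.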

[4] = tested on: L1210; test: In vivo inhibition of L1210 murine leukemia cells in mice (ip) at a dose of 50 mg/kg; assay type: functional, Mus musculus; in short: as §1
[5] = tested on: L1210; test: In vivo inhibition of L1210 murine leukemia cells in mice (ip) at a dose of 100 mg/kg; assay type: functional, Mus musculus; in short: as §1
[6] = Antitumor activity against human melanoma xenograft LOX (SC) cells was determined after (ip) administration of a dose of 60 mg/kg; assay type: functional
[7] = Antitumor activity against human melanoma xenograft LOX (SC) cells was determined after (ip) administration of a dose of 120 mg/kg; assay type: functional
[8] = Antitumor activity against human melanoma xenograft LOX (SC) cells was determined after (ip) administration of a dose of 240 mg/kg; assay type: functional
[9] = tested on: MX1; test: Antitumor activity against human mammary tumor xenograft MX-1(SRC) cells was determined after (ip) administration of a dose of 120 mg/kg; assay type: functional
[10] = tested on: MX1; test: Antitumor activity against human mammary tumor xenograft MX-1(SRC) cells was determined after (ip) administration of a dose of 240 mg/kg; assay type: functional
[11] = tested on: MX1; test: Antitumor activity against human mammary tumor xenograft MX-1(SRC) cells was determined after (ip) administration of a dose of 60 mg/kg; assay type: functional
[12] = Antitumor activity against murine melanoma B16 cells was determined after (ip) administration of a dose of 100 mg/kg, ip; assay type: functional, Mus musculus; conditions: route intraperitoneal
[13] = Antitumor activity against murine melanoma B16 cells was determined after (ip) administration of a dose of 200 mg/kg, ip; assay type: functional, Mus musculus; conditions: route intraperitoneal
[14] = Antitumor activity against murine melanoma B16 cells was determined after (ip) administration of a dose of 300 mg/kg, ip; assay type: functional, Mus musculus; conditions: route intraperitoneal
[15] = Antitumor activity against murine melanoma B16 cells was determined after (ip) administration of a dose of 400 mg/kg, ip; assay type: functional, Mus musculus; conditions: route intraperitoneal
[16] = Antitumor activity against murine melanoma B16 cells was determined after (ip) administration of a dose of 50 mg/kg, ip; assay type: functional, Mus musculus; conditions: route intraperitoneal
[17] = tested on: L1210; test: (§2) Antitumor activity against […] was determined after (ip) administration of a dose of 60 mg/kg; assay type: functional, Mus musculus
[18] = tested on: P388; test: as §2; assay type: functional, Mus musculus
[19] = tested on: L1210; test: (§3) Antitumor activity against murine leukemia P388 cells was determined after (ip) administration of a dose of 120 mg/kg; assay type: functional, Mus musculus
[20] = tested on: P388; test: as §3; assay type: functional, Mus musculus
[21] = Antitumor activity against murine sarcoma M531 cells was determined after (ip) administration of a dose of 120 mg/kg, ip; assay type: functional, Mus musculus; conditions: route intraperitoneal
[22] = Antitumor activity against murine sarcoma M531 cells was determined after (ip) administration of a dose of 240 mg/kg, ip; assay type: functional, Mus musculus; conditions: route intraperitoneal
[23] = tested on: L1210; test: In vivo inhibition of L1210 murine leukemia cells in mice (ip) at a dose of 25 mg/kg; assay type: functional, Mus musculus; in short: as §1
[24] = tested on: L1210; test: In vivo inhibition of L1210 murine leukemia cells in mice (ip) at a dose of 240 mg/kg; assay type: functional, Mus musculus; in short: as §1
[25] = tested on: L1210; test: In vivo inhibition of L1210 murine leukemia cells in mice (ip) at a dose of 12 mg/kg; assay type: functional, Mus musculus; in short: as §1
[26] = tested on: L1210; test: […]; assay type: functional, Mus musculus; conditions: dose 150 mg/kg
In short: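 Murine L1210 leukemia cells were inoculated intraperitoneally into mice. Drug was injected intraperitoneally one day after tumor inoculation. Therapeutic efficacy was read out as % T/C at the stated dose in mg/kg.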

Structure (SMILES) | T/C [1] [%] | IC50 [2] [µg/mL] | IC50 [3] [µM] | also measured
Oc1nc(/C=C/c2ccccc2)nc2cc(N3CCCCC3)c(F)cc12 | 85 | 0.2 (≈ 0.572 µM) | > 40 | 
Sc1nc(/C=C/c2ccccc2)nc2ccc(Cl)cc12 |  | > 1 | > 40 | T/C [4]: 94%
Oc1nc(/C=C/c2ccccc2)nc2sccc12 | 92 | > 1 | > 40 | 
CN1CCN(c2cc3nc(/C=C/c4ccccc4)nc(O)c3cc2F)CC1 |  | 0.2 (≈ 0.549 µM) | > 40 | T/C [4]: 100%
Nc1ccc2nc(/C=C/c3ccccc3)nc(O)c2c1 |  | 0.6 (≈ 2.28 µM) | > 40 | 
O=c1oc(/C=C/c2ccccc2)nc2c(O)nc(O)nc12 |  | > 1 | > 40 | T/C [4]: 94%
Cc1cccc2nc(/C=C/c3ccccc3)nc(O)c12 | 100 | 0.03 (≈ 0.114 µM) | > 40 | 
Oc1nc(/C=C/c2ccccc2)nc2ccc(Cl)cc12 |  | 0.001 (≈ 0.00354 µM) | 2.5 | T/C [4]: 146%
Oc1nc(/C=C/c2ccccc2)nc2ccc(I)cc12 | 117 | 0.3 (≈ 0.802 µM) | 1.4 | 
Oc1nc(/C=C/c2ccccc2)nc2c(Cl)cccc12 |  | > 1 | > 40 | 
Oc1ccc2nc(/C=C/c3ccccc3)nc(O)c2c1 |  | 0.006 (≈ 0.0227 µM) | > 40 | T/C [5]: 99%
COc1ccc2nc(/C=C/c3ccccc3)[nH]c(=O)c2c1 |  | 0.001 (≈ 0.00359 µM) | 2 | T/C [4]: 173%; T/C [6]: 142%; T/C [7]: 142%; T/C [8]: 153%; T/C [9]: 16%; T/C [10]: -81%; T/C [11]: 21%; T/C [12]: 145%; T/C [13]: 197% and 141%; T/C [14]: 158%; T/C [15]: 190%; T/C [16]: 129%; T/C [17]: 158%; T/C [18]: 135%; T/C [19]: 225%; T/C [20]: 174%; T/C [21]: 136%; T/C [22]: 154%
COc1ccc2c(O)nc(/C=C/c3ccccc3)nc2c1 | 100 | 0.001 (≈ 0.00359 µM) | 5.7 | 
Cc1ccc2nc(/C=C/c3ccccc3)nc(O)c2c1 |  | 0.02 (≈ 0.0762 µM) | 2 | T/C [23]: 107%
Oc1nc(CC(c2ccccc2)N2CCOCC2)nc2ccc(Cl)cc12 (configuration not stated) | 125 |  | > 40 | 
Cc1nc(/C=C/c2ccccc2)nc(O)c1C |  | > 1 | > 40 | T/C [4]: 89%
Oc1nc(Cc2ccccc2)nc2ccc(Cl)cc12 |  | > 1 | > 40 | 
Nn1c(/C=C/c2ccccc2)nc2ccc(Cl)cc2c1=O |  | > 1 | > 40 | T/C [4]: 90%
Oc1nc(/C=C/c2ccccn2)nc2ccc(Cl)cc12 | 91 | 0.61 (≈ 2.15 µM) | > 40 | 
Oc1nc(/C=C/c2ccccc2)nc2cc(Cl)c(F)cc12 |  | 0.007 (≈ 0.0233 µM) | > 40 | T/C [5]: 111%
Oc1nc(/C=C/c2ccccc2)nc2ccc(F)cc12 |  | 0.05 (≈ 0.188 µM) | 5.4 | T/C [5]: 129%

Structure (SMILES) | T/C [1] [%] | IC50 [2] [µg/mL] | IC50 [3] [µM] | also measured
Oc1nc(/C=C/c2ccccc2)nc2ccc3ncccc3c12 |  | 0.4 (≈ 1.34 µM) | > 40 | T/C [4]: 95%
O=c1[nH]c(/C=C/c2ccccc2)nc2ccccc12 |  | 0.02 (≈ 0.0806 µM) | 11 | T/C [24]: 133%
O=c1[nH]c(=O)c2nc(/C=C/c3ccccc3)nc(O)c2[nH]1 |  | > 1 | > 40 | T/C [4]: 93%
CCOc1ccc2nc(/C=C/c3ccccc3)nc(O)c2c1 |  | 0.4 (≈ 1.37 µM) | > 40 | 
Oc1nc(CCc2ccccc2)nc2ccc(Cl)cc12 | 113 | 0.01 (≈ 0.0351 µM) | 7.3 | 
CC(=O)Oc1ccc2nc(/C=C/c3ccccc3)nc(O)c2c1 | 78 | 0.3 (≈ 0.979 µM) | 4 | 
CCN(CC)CCCC(C)Nc1nc(/C=C/c2ccccc2)nc2ccc(Cl)cc12 (configuration not stated) |  |  | > 40 | T/C [25]: 105%
O=S1(=O)N=C(/C=C/c2ccccc2)Nc2ccccc21 | 91 | > 1 | > 40 | 
COc1cc2nc(/C=C/c3ccccc3)nc(O)c2cc1OC | 96 | 0.03 (≈ 0.0973 µM) | 3.3 | 
C/C=C/c1nc(O)c2ccccc2n1 |  | > 1 | > 40 | 
C/C=C/c1nc(O)c2cc(Cl)ccc2n1 | 95 | > 1 | > 40 | 
Oc1nc(/C=C/c2ccccc2)nc2cc(Cl)ccc12 |  | > 1 | 17 | 
Oc1nc(/C=C/c2ccccc2)nc2cccc(Cl)c12 |  | > 1 | > 40 | T/C [5]: 100%
Cn1c(/C=C/c2ccccc2)nc(=O)c2cc(Cl)ccc21 |  | 0.04 (≈ 0.135 µM) | > 40 | T/C [4]: 96%
O=c1c2cc(Cl)ccc2nc2n1NC(c1ccccc1)C2 (configuration not stated) |  | > 1 | > 40 | 
Oc1nc(C#Cc2ccccc2)nc2ccc(Cl)cc12 | 125 | 0.002 (≈ 0.00712 µM) | > 40 | 
Nc1ccccc1C(=O)Oc1ccc2nc(/C=C/c3ccccc3)nc(O)c2c1 |  | > 1 | > 40 | T/C [26]: 99%
COc1ccc2nc(CC(c3ccccc3)N3CCCCC3)nc(O)c2c1 (configuration not stated) |  | 0.001 (≈ 0.00275 µM) | 14 | T/C [5]: 107%
CN1CCN(C(Cc2nc(O)c3cc(Cl)ccc3n2)c2ccccc2)CC1 (configuration not stated) |  |  | 5.3 | T/C [5]: 100%
Cc1nc(O)c2cc(Cl)ccc2n1 |  | > 1 | > 40 | 
Oc1nc(/C=C/c2ccccc2)nc2ccc(Br)cc12 |  | 0.01 (≈ 0.0306 µM) | 2 | T/C [23]: 133%
